UCH37 DUB inh: inhibitors of human UCH37 deubiquitinase, primary screen, biochemical, Ub-AMC cleavage, fluorescence; purified proteasome/UCH37; inhibition, % (concentration not given with the values); 0.33% of 330,000 active; AID 588478, 2011;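 active = mean inhibition over replicate wells above about 20%, limit read from the data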
Target sequence (Q9Y5K5 whole entry, looked up): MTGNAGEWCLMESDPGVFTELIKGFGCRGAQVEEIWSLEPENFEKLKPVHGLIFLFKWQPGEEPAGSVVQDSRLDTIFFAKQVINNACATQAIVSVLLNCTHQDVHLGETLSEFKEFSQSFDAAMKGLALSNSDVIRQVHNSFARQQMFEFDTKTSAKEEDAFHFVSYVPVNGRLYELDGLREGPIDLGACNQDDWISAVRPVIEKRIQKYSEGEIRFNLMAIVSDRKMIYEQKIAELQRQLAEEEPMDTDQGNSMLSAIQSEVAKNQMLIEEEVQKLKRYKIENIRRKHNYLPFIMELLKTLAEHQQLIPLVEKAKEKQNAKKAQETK
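Signal – fluorescence, ex 355 nm, em 460 nm · System – Proteasome-bound UCH37 · Input – 0.15 nM proteasome as dispensed · Timing – 30 min preincubation with enzyme, 25 min cleavage at room temperature · Read-out basis – percent inhibition of cleavage signal versus uninhibited and no-proteasome wells · Medium – Tris-HCl pH 7.4 with ATP-MgCl2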
SENP8 block-1: SENP8 protease inhibitors, primary screen, biochemical, luminescence. 1.2% of 330,000 active. purified SENP8, Z-RLRGG-aminoluciferin cleavage. Sentrin-specific protease 8 (Homo sapiens), Q96LD8. inhibition, % at 10 µM. AID 2540, 2010; in the data active = inhibition above about 50%
Target sequence (Q96LD8 whole entry, looked up): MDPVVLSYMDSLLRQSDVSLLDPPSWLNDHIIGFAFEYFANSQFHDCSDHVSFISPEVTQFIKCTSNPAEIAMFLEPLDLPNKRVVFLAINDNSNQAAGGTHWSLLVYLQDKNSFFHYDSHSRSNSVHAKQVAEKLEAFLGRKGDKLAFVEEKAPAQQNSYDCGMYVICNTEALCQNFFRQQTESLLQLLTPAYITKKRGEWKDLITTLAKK
SENP1 FRET inh: human SENP1 catalytic domain inhibitors, primary screen, biochemical, FRET, uHTS | Sentrin-specific protease 1 (Homo sapiens), Q9P0U3 | recombinant SENP1 catalytic domain, CyPet-SUMO1-YPet FRET cleavage | inhibition, % at 10 µM | 0.21% of 360,000 active | AID 624204, 2012;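 active = inhibition at least 30% at 10 µM, raw YFP signal under a set limit, fluorescence ratio 0.5 to 1.5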
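Compound: 10 µM single point, 0.5% DMSO; Test system: hSENP1 catalytic domain, recombinant; Timing: 50 min reaction at room temperature; Technique: FRET, CFP and YFP emission; Control set: no-enzyme wells low, DMSO-plus-enzyme wells high control.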
SENP7 block: SENP7 protease inhibitors, primary screen, biochemical, luminescence, uHTS; AID 434973, 2010; inhibition, % at 5 µM; Sentrin-specific protease 7 (Homo sapiens), Q9BQF6; recombinant SENP7, Z-RLRGG-aminoluciferin luminescence, 40 min; 1.5% of 330,000 active;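 active = inhibition above about 50% at the single test dose, limit read from the data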
SENP6 inh: SENP6 protease inhibitors, primary screen, biochemical, luminescence, uHTS. Sentrin-specific protease 6 (Homo sapiens), Q9GZR1. Recombinant SENP6 catalytic domain, aminoluciferin luminescence. inhibition, % at 10 µM. 1.8% of 330,000 active. AID 2599, 2010;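 active = inhibition above about 50% at the single tested dose, limit read from the data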
SENP8 block-2: human SENP8 protease inhibitors, primary screen, biochemical, fluorescence, Nedd8 protein substrate, uHTS. Sentrin-specific protease 8 (Homo sapiens), Q96LD8. recombinant SENP8. inhibition, % at 20 µM. 0.64% of 360,000 active. AID 602440, 2012; in the data active = inhibition mostly above about 40%, no sharp cut-off; inactive = mostly below about 27%
SENP8 conf: human SENP8 protease inhibitors, confirmation, biochemical, Nedd8 protein substrate, single concentration. shares compounds with SENP8 block-2. purified SENP8, Nedd8-AMC/pro-Nedd8 cleavage fluorescence, 30 min. inhibition, % at 25 µM. 15% of 1,400 active; in the data active = inhibition mostly above about 39%, no sharp cut-off; inactive = mostly below about 34%
Numbers stand for hits; – = inactive; · = no result given. Compounds with a hit are over-represented: about 2.6% of the library has one in this group of screens.

SMILES	UCH37 DUB inh	SENP8 block-1	SENP1 FRET inh	SENP7 block	SENP6 inh	SENP8 block-2	SENP8 conf
CCCC12CN3CCN(CC(C3)C1=NNC(=O)c1ccc(F)cc1)C2	–	·	·	·	·	·	·
COc1ccc(Cl)cc1NC(=O)Nc1ccccc1C(N)=O	–	–	–	–	–	–	·
O=C(Nc1c(-c2ccccc2)[nH][nH]c1=O)c1cccc(C(F)(F)F)c1	·	·	–	·	·	49.3	–
CC1(C)OC(c2ccccc2)=C/C(=C\C=NNC(=O)c2ccncc2)O1	–	·	·	·	·	·	·
COC(=O)c1cc(=O)nc(NN=C2CCCCC2)s1	·	·	–	·	·	–	·
CC(=O)/C(=N/Nc1ccc([N+](=O)[O-])cc1)N1CCCc2ccccc21	·	–	–	–	–	46.7	–
CC(/C=C/C(=O)c1ccc(C)cc1)=C\c1ccccc1	–	–	–	–	–	46.2	–
Cc1nnsc1NC(=O)OCc1ccc(C(F)(F)F)cc1	–	–	–	–	–	–	·
CCC(C)c1ccccc1NC(=O)c1cc2cccc([N+](=O)[O-])c2[nH]1 (stereo not drawn)	–	–	–	–	–	–	·
Cc1ccc(C)c(Nc2ccc3nonc3c2[N+](=O)[O-])c1	–	–	–	–	–	–	·
Cc1nc2oc3ccc(F)cc3c(=O)c2cc1C(=O)O	–	–	–	–	–	–	·
COC(=O)C(=O)CC(=NNc1ncnc2ccccc12)c1ccc(Cl)cc1	–	·	·	·	·	·	·
CCS(=O)(=O)N1CCC(C(=O)N2CCc3ccccc3C2)CC1	–	–	–	–	–	44	77
Cc1cccc(C=NNC(=O)CNc2cccc3ccccc23)n1	–	·	·	·	·	·	·
O=C(Nc1c(-c2ccc(Cl)cc2)[nH][nH]c1=O)c1ccc(Br)cc1	·	·	–	·	·	43.3	–
CC(=NO)C(=O)Nc1ccccc1	–	·	·	·	·	·	·
O=[N+]([O-])c1ccccc1C=NOCc1ccccc1	–	·	·	·	·	·	·
O=[N+]([O-])c1ccc(NN=C2CC3CCC2C3)c([N+](=O)[O-])c1 (stereo not drawn)	·	·	–	·	·	40.6	–
CCOC(=O)C1C2C=CC3(CN(Cc4cccs4)C(=O)C13)O2 (stereo not drawn)	–	–	–	–	–	45	–
O=C(O)c1ccc(NCc2cccnc2)c([N+](=O)[O-])c1	–	–	–	–	–	–	·
Cc1ccc(C)c(Nc2c([N+](=O)[O-])ccc3nonc23)c1	–	–	–	–	–	44.9	–
CCC(C)c1ccc(NC(=O)COC(=O)CCNC(=O)c2ccco2)cc1 (stereo not drawn)	–	–	–	–	–	–	·
Cc1ccc(-c2nnc(-c3ccncc3)n2-c2ccc(C)cc2)cc1	–	–	–	–	–	61.9	–
Cc1ccc(-n2nc(C)c(C=Nn3c(C)n[nH]c3=S)c2Cl)cc1	–	·	·	·	·	·	·
CSCCC(C(O)=C(C#N)c1nc2ccccc2[nH]1)N1C(=O)c2ccccc2C1=O (stereo not drawn)	–	·	·	·	·	·	·
SMILES	UCH37 DUB inh	SENP8 block-1	SENP1 FRET inh	SENP7 block	SENP6 inh	SENP8 block-2	SENP8 conf
COc1ccc2c(c1)C(=O)N(c1ccccc1OC)C(=O)C2	–	–	–	–	–	69	38
CCOc1ccc(Nc2nc(N)c([N+](=O)[O-])c(N3CCN(C)CC3)n2)cc1	–	–	–	–	–	47.1	–
CCn1c(=NC(=O)c2cccc(N3C(=O)CCC3=O)c2)sc2c(C)ccc(OC)c21	–	–	–	–	–	–	·
Cn1cccc1CC(=O)NN=Cc1cc([N+](=O)[O-])ccc1Cl	–	·	·	·	·	·	·
COc1c(O)cc(O)c2c(=O)cc(-c3ccccc3)oc12	–	–	–	–	–	68.9	–
COc1ccc(C=NNC(=O)c2cc(C3CC3)[nH]n2)cc1OC	–	·	·	·	·	·	·
N#CC(C#N)=c1ccc2c(c1)N1C3=C(CCCC3)CC3CCCCC31N=2 (stereo not drawn)	–	–	–	–	–	43	–
Cc1ccc(-c2nc(NN=Cc3ccncc3)c3ccccc3n2)cc1	–	·	·	·	·	·	·
COC(=O)NN=Cc1cc(Br)ccc1O	–	·	·	·	·	·	·
Cc1cc(O)c(C(C)C)cc1N=Cc1cc([N+](=O)[O-])ccc1O	–	–	–	–	–	72.9	–
O=C(O)c1cccc(NC2=Nc3cccc4cccc2c34)c1	–	–	–	–	–	–	·
COc1ccccc1C(=O)NCC(=O)NN=Cc1cc(Br)ccc1OC(=O)/C=C\c1ccco1	–	·	·	·	·	·	·
OCCN1CCN(C(=S)c2ccc(Cl)c(Cl)c2)CC1	–	–	–	–	–	42.2	34.1
CC(=NNC(=O)C1COc2ccccc2O1)c1ccc(Br)s1 (stereo not drawn)	–	·	·	·	·	·	·
O=C(/C=C/c1ccc2c(c1)OCO2)c1ccc(O)cc1O	–	·	–	·	·	40	–
CC(C)=CCC/C(C)=C/COc1c2occc2cc2ccc(=O)oc12	–	–	–	–	–	57	–
CC(=N/N=C1/NC(=O)CC(C(=O)Nc2ccccc2)S1)c1cccs1 (stereo not drawn)	–	·	·	·	·	·	·
Cc1cccc(Nc2nc(N3CCN(C)CC3)nc(N)c2[N+](=O)[O-])c1	–	–	–	–	–	40.5	–
CC1=NN(c2ccc(C)c(C)c2)C(=O)C1C(c1cccc(O)c1)C1C(=O)N(c2ccc(C)c(C)c2)N=C1C (stereo not drawn)	–	–	–	–	–	80.9	51.9
Cc1nn(C)cc1C=NNC(=O)Cc1ccc([N+](=O)[O-])cc1	–	·	·	·	·	·	·
COc1ccc(NCc2ccc([N+](=O)[O-])s2)c(OC)c1	–	·	–	·	·	57.2	78.4
CCOc1ccc(C=NNc2ccc(S(=O)(=O)Nc3ccccc3C(=O)O)cc2[N+](=O)[O-])cc1	–	–	–	–	–	49	–
O=C(c1ccccc1C(=O)N1CCN(c2ccccc2)CC1)N1CCN(c2ccccc2)CC1	–	–	–	–	–	49	–
O=C(CNc1ccc2c(c1)OCO2)N/N=C\c1ccccc1Cl	·	–	–	–	–	61.4	–
O=[N+]([O-])c1ccc(NN=C2CC3CC=CC23)c([N+](=O)[O-])c1 (stereo not drawn)	–	·	·	·	·	·	·
Cc1nc(-[n+]2nc(-c3ccncc3)nn2-c2ccccc2)sc1C	·	·	–	·	·	41	–
O=S1(=O)NC2c3ccccc3CC2O1 (stereo not drawn)	–	–	–	–	–	45.5	57.4

High-throughput results as filed in PubChem.
